Data: ChEMBL document CHEMBL1132971, “New azolidinediones as inhibitors of protein tyrosine phosphatase 1B with antihyperglycemic properties” (J Med Chem, 2000)
Blank lines part the entries; values can stand above or below the compound they belong to.

Key:
[1] = system: Mus musculus; assay: Evaluated in vivo for their ability to decrease plasma glucose levels in diabetic C57BL/KsJ ob/ob mouse at a dose 100 mg/kg/day *p indicates <0.05; type: functional
How it was run: (§1)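 Diabetic db/db or ob/ob mice dosed orally once daily for 4 days. Plasma glucose and insulin reported as percent change from a vehicle-treated group. 4-6 mice per group. Significance set at p < 0.05 or p < 0.01 versus vehicle; NS means generally less than -15% change.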

[2] = system: Mus musculus; assay: Evaluated for their ability to decrease plasma insulin levels in mouse at a dose 100 mg/kg/day, *p indicates <0.05; type: functional; how it was run: as §1
[3] = biological target: T1, Tyrosine-protein phosphatase non-receptor type 1 (Rattus norvegicus) (UniProt P20417); assay: Inhibition of PTPase (PTP1B) activity in rat hepatic membrane at 50 uM concentration, using pNPP as the substrate; type: cell membranes; conditions: Liver
T1 sequence (whole entry): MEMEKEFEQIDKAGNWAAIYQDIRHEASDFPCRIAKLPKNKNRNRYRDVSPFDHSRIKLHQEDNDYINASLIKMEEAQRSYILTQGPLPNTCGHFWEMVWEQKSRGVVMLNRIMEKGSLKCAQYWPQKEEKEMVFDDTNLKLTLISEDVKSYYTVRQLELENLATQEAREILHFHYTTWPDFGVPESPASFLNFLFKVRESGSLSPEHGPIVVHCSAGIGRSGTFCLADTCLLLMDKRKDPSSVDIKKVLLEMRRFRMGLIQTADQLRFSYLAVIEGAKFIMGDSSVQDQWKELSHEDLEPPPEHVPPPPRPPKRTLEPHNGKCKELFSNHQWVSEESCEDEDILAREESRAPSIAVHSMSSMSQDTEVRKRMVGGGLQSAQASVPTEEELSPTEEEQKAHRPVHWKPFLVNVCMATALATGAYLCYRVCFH
How it was run: (§2)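 Liver membranes from male Sprague-Dawley rats (100-150 g), about 30 µg protein per well. Preincubated 10 min at 37 °C with compound in 1.25% DMSO in 50 mM HEPES pH 7.4. Then 6.33 mM pNPP for 30 min at 37 °C, stopped with NaOH. p-Nitrophenol read at 410 nm. Run in triplicate. Reported as percent of untreated control.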

[4] = biological target: T2, Tyrosine-protein phosphatase non-receptor type 1 (Rattus norvegicus, UniProt P20417); assay: Inhibition of PTPase activity using recombinant r-PTP1B as the enzyme and IR-triphosphopeptide as substrate
T2 sequence (P20417 whole entry): T1 sequence (whole entry)
How it was run: (§3)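 Rat recombinant PTP1B in 33 mM TRIS-HCl, 2 mM EDTA, 50 mM β-mercaptoethanol, pH 7.4 (about 1000-2000 nmol/min/mg). Preincubated 10 min at 37 °C with or without compound in HEPES buffer pH 7.4. Released phosphate read by malachite green-ammonium molybdate at 650 nm against a phosphate standard. Quadruplicates. IC50 by four-parameter logistic fit.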

[5] = system: Mus musculus; assay: Evaluated for their ability to decrease plasma insulin levels in mouse at a dose 100 mg/kg/day.; type: functional
How it was run: (§4)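 Mice dosed orally once daily for 4 days; plasma glucose and insulin measured and expressed as percent change versus a vehicle-treated group (mean ± SE, 4-6 mice/group). NS is generally less than -15% change. Significance is versus vehicle-treated mice.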

[6] = system: Mus musculus; assay: Evaluated in vivo for their ability to decrease plasma glucose levels in diabetic C57BL/KsJ db/db mouse at a dose 100 mg/kg/day; *p indicates <0.05; type: functional; how it was run: as §4
[7] = system: Mus musculus; assay: Evaluated in vivo for their ability to decrease plasma glucose levels in diabetic C57BL/KsJ ob/ob mouse at a dose 100 mg/kg/day; **p indicates <0.01; type: functional; how it was run: as §4
[8] = system: Mus musculus; assay: Evaluated in vivo for their ability to decrease plasma glucose levels in diabetic C57BL/KsJ ob/ob mouse at a dose 20 mg/kg/day; **p indicates <0.01; type: functional; how it was run: as §4
[9] = system: Mus musculus; assay: Evaluated for their ability to decrease plasma insulin level at a dose of 20 mg/kg/day; **p indicates <0.01; type: functional; how it was run: as §4
[10] = biological target: T1, Tyrosine-protein phosphatase non-receptor type 1 (Rattus norvegicus); assay: Inhibition of PTPase activity using recombinant Protein-tyrosine phosphatase 1B as the enzyme and IR-triphosphopeptide as substrate at 50 uM
How it was run: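 Recombinant rat PTP1B (human 321-aa form assayed the same way), activity about 1000-2000 nmol/min/mg, preincubated with compound for 10 min at 37 °C in HEPES pH 7.4. The reaction is started with 50 µM triphosphorylated insulin receptor 1142-1153 dodecapeptide and run 30 min at 37 °C. Released phosphate read by malachite green-molybdate at 650 nm, in quadruplicate. Result is percent inhibition versus control.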

[11] = biological target: T1, Tyrosine-protein phosphatase non-receptor type 1 (Rattus norvegicus); assay: Inhibition of Protein-tyrosine phosphatase 1B activity in rat hepatic membrane at a concentration of 50 uM using pNPP as the substrate; type: cell membranes; conditions: Liver; how it was run: as §2
[12] = system: Mus musculus; assay: Evaluated in vivo for their ability to decrease plasma glucose levels in diabetic C57BL/KsJ ob/ob mouse at a dose 100 mg/kg/day, **p indicates <0.01; type: functional; how it was run: as §4
[13] = system: Mus musculus; assay: Evaluated in vivo for their ability to decrease plasma glucose levels in diabetic C57BL/KsJ db/db mouse at a dose 100 mg/kg/day, *p indicates <0.05; type: functional; how it was run: as §4
[14] = system: Mus musculus; assay: Evaluated for their ability to decrease plasma insulin levels in mouse at a dose 100 mg/kg/day, **p indicates <0.01; type: functional; how it was run: as §4
[15] = system: Mus musculus; assay: Evaluated in vivo for their ability to decrease plasma glucose levels in diabetic C57BL/KsJ ob/ob mouse at a dose 10 mg/kg/day, *p indicates <0.05; type: functional; how it was run: as §4
[16] = biological target: T1, Tyrosine-protein phosphatase non-receptor type 1 (Rattus norvegicus); assay: Inhibition of PTPase activity using recombinant r-PTP1B as the enzyme and IR-triphosphopeptide as substrate at 50 uM; how it was run: as §3
[17] = system: Mus musculus; assay: Evaluated for their ability to decrease plasma insulin levels in mouse at a dose 100 mg/kg/day. **p indicates <0.01; type: functional; how it was run: as §4
[18] = system: Mus musculus; assay: Evaluated in vivo for their ability to decrease plasma glucose levels in diabetic C57BL/KsJ db/db mouse at a dose 100 mg/kg/day *p indicates <0.05; type: functional; how it was run: as §1
[19] = system: Mus musculus; assay: Evaluated in vivo for their ability to decrease plasma glucose levels in diabetic C57BL/KsJ ob/ob mouse at a dose 100 mg/kg/day. **p indicates <0.01; type: functional; how it was run: as §1
[20] = biological target: T2, Tyrosine-protein phosphatase non-receptor type 1; assay: Inhibition of PTPase activity in rat hepatic membrane at a concentration of 50 uM using pNPP as the substrate; type: cell membranes, Liver; how it was run: as §2
[21] = biological target: T2, Tyrosine-protein phosphatase non-receptor type 1; assay: Concentration required to inhibit PTPase activity, recombinant r-PTP1B as the enzyme at a concentration 2.5 uM.; how it was run: as §3
[22] = system: Mus musculus; assay: Evaluated for their ability to decrease plasma insulin levels in mouse at a dose 100 mg/kg/day,**p indicates <0.01; type: functional; how it was run: as §4
[23] = system: Mus musculus; assay: Evaluated in vivo for their ability to decrease plasma glucose levels in diabetic C57BL/KsJ ob/ob mouse at a dose 100 mg/kg/day,**p indicates <0.01; type: functional; how it was run: as §4
[24] = system: Mus musculus; assay: Evaluated for their ability to decrease plasma insulin levels in mouse at a dose 100 mg/kg/day.,**p indicates <0.01; type: functional; how it was run: as §4
[25] = system: Mus musculus; assay: Evaluated in vivo for their ability to decrease plasma glucose levels in diabetic C57BL/KsJ ob/ob mouse at a dose 100 mg/kg/day.,**p indicates <0.01; type: functional; how it was run: as §4
[26] = biological target: T3, Tyrosine-protein phosphatase non-receptor type 1 (Homo sapiens) (UniProt P18031); assay: % inhibition of PTPase activity, recombinant Protein Tyrosine Phosphatase 1b as the enzyme at a concentration 50 uM.; how it was run: as §3
T3 sequence (whole entry): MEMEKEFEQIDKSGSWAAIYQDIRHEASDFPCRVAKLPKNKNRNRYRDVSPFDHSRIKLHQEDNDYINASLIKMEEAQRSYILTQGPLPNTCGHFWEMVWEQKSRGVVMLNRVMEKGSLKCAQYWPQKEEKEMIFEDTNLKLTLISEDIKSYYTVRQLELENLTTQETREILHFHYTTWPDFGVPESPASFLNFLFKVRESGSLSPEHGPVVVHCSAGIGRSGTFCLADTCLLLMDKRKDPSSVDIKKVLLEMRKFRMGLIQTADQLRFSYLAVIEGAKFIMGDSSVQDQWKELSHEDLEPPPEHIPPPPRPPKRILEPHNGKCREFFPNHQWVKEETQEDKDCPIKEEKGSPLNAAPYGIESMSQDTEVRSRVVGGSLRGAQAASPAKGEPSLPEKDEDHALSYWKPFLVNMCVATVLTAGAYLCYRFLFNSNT

inhibition [3]: Not significant
IC50 [4]: 3.8 µM
Compound: C/C(=C\Cn1sc(=O)[nH]c1=O)c1cccc(OCc2nc(-c3ccc(C(F)(F)F)cc3)oc2C)c1
Decrease [1]: 29%
Decrease [2]: 26%

Compound: CC/C(=C\Cn1oc(=O)[nH]c1=O)c1cccc(OCc2nc(-c3ccc(C(F)(F)F)cc3)oc2C)c1
Decrease [5]: 80%
Decrease [6]: 63%
Decrease [7]: 71%
Decrease [8]: 32%
Decrease [9]: 32%
inhibition [10]: 90%
inhibition [11]: 57%

Compound: C/C(=C\Cn1oc(=O)[nH]c1=O)c1cccc(OCc2nc(-c3ccc(C(F)(F)F)cc3)oc2C)c1
Decrease [12]: 58%
Decrease [13]: 62%
Decrease [14]: 86%
Decrease [15]: 20%
inhibition [3]: 49%
inhibition [16]: 1.9%

Inhibition % [20]: 71%
inhibition [16]: 7%
Compound: C/C(=C\c1cccc(OCc2nc(-c3ccc(C(F)(F)F)cc3)oc2C)c1)Cn1oc(=O)[nH]c1=O
Decrease [17]: 28%
Decrease [18]: 36%
Decrease [19]: 37%

inhibition [3]: 62%
IC50 [21]: 25 µM
Compound: C/C(=C\Cn1oc(=O)[nH]c1=O)c1cccc(OCC#Cc2cc(C(F)(F)F)cc(C(F)(F)F)c2)c1

Compound: Cc1oc(-c2ccc(C(F)(F)F)cc2)nc1COc1cccc(/C(=C/Cn2oc(=O)[nH]c2=O)c2ccccc2)c1
Decrease [22]: 74%
Decrease [23]: 55%
inhibition [3]: 24%
inhibition [16]: 1.1%

Compound: CCCC/C(=C\Cn1oc(=O)[nH]c1=O)c1cccc(OCc2nc(-c3ccc(C(F)(F)F)cc3)oc2C)c1
Decrease [24]: 88%
Decrease [25]: 61%
inhibition [26]: 1.4%
inhibition [16]: 1.9%
